Measured values taken from paper PMC8897028 (Acta Pharmaceutica Sinica. B, 2021).

Tests used:
[1] = molecular target: T1, mTRPV3 H426A (Mus musculus, UniProt Q8K424, H426A); assay: whole-cell patch-clamp of mTRPV3 H426A mutant in HEK293 cells; format: cell-based
T1 sequence (Q8K424 1-791 H426A): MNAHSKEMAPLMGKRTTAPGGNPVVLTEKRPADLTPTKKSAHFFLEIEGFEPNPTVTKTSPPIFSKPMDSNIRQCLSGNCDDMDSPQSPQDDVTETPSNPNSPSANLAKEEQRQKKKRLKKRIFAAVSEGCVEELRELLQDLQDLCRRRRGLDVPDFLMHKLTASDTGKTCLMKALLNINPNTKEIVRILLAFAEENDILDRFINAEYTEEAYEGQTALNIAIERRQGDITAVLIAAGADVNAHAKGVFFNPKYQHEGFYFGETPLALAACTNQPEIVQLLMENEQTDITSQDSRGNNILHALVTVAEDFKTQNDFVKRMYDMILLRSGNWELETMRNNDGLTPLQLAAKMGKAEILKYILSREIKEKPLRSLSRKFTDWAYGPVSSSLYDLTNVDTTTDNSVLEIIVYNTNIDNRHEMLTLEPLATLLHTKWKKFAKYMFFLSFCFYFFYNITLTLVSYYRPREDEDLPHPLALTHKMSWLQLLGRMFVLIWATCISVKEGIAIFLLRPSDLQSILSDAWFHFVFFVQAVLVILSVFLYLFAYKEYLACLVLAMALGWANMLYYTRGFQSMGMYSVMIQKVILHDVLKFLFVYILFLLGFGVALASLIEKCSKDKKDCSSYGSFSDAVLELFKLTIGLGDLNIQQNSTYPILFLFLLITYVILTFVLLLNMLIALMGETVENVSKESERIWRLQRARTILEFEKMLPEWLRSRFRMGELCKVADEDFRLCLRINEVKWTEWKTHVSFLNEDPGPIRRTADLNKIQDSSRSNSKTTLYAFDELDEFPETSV
Summary of the method: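 The sequence-confirmed site-directed mTRPV3 mutant was transiently expressed in HEK293 cells, and EGFP-positive cells were recorded whole-cell 18 h post-transfection. Cells were held at 0 mV with 500-ms ramps from −100 to +100 mV every 2 s, at 22–24 °C. Compounds were diluted in perfusion solution.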

[2] = molecular target: T2, hTRPV3 (Homo sapiens, UniProt Q8NET8); assay: inside-out single-channel recordings of HEK293 cells overexpressing hTRPV3; format: biochemical
T2 sequence (Q8NET8 1-790): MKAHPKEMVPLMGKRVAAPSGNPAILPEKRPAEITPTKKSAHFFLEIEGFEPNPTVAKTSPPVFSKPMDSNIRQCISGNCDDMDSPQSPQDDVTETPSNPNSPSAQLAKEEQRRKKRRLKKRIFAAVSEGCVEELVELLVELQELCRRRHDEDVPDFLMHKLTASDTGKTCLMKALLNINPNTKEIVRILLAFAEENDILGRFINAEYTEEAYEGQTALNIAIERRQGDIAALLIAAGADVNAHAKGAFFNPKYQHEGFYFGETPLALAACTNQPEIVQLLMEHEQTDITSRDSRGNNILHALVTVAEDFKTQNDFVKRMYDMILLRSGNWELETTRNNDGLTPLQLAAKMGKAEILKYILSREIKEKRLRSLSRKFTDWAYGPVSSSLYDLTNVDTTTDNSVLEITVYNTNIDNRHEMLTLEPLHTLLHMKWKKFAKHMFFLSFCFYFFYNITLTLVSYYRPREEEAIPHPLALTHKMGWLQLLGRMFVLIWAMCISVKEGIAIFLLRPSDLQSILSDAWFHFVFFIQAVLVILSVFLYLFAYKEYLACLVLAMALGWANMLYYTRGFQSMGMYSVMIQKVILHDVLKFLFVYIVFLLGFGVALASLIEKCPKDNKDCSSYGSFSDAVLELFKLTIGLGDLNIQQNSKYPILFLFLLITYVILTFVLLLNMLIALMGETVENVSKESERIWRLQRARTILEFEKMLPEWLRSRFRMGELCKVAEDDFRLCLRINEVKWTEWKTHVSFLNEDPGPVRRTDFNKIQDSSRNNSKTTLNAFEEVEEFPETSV
Summary of the method: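 Inside-out patches from EGFP-identified HEK293 cells, 18 h after hTRPV3 transfection, used 6–10 MΩ pipettes. Patches were held at 0 mV, then stepped to +80 mV. Currents were sampled at 10 kHz, filtered at 2.9 kHz, at 22–24 °C. All-points histograms were Gaussian-fitted for conductance and mean open probability; n = 4.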

[3] = tested on: C57BL/6J mice; assay: ear swelling and chronic pruritus model induced by TRPV3 agonist carvacrol; format: in vivo, mouse; settings: 3% carvacrol only; recorded 1 h on day 7
Summary of the method: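 Male C57BL/6J mice, 8–10 weeks old, were acclimatised for at least one week at 22 ± 2 °C on a 12 h light/dark cycle. The right ear received topical 3% carvacrol in ethanol/olive oil (4/1, v/v) once daily for 6 days. Test compound (1.0 mmol/L in 50 μL solvent) was applied 30 min after carvacrol; vehicle was solvent with 1% DMSO. Scratching was recorded for 1 h on day 7; n = 6–8 mice per group.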

[4] = tested on: HEK293 cells expressing hTRPV3; assay: cell death assay; format: cell-based, human; settings: 12 h, n = 4
Summary of the method: (§1)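 HEK293 cells 12 h after hTRPV3 transfection, or HaCaT cells, were seeded in six-well plates, randomly split into 6 groups, and treated 12 h in culture medium. Cells were detached with 0.25% trypsin (HEK293 1 min; HaCaT 7 min), centrifuged, and stained 30 min in PBS with Hoechst and PI. Five random fields per group were imaged. Death ratio = PI-labelled over Hoechst-labelled nuclei, averaged over five images; n = 4.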

[5] = tested on: HaCaT cells; assay: cell death assay; format: cell-based, human; settings: carvacrol 300 μmol/L alone; 12 h
Summary of the method: as §1

[6] = tested on: HEK293 cells expressing hTRPV3; assay: cell proliferation MTT assay, HEK293 cells transfected with hTRPV3; format: cell-based, human; settings: carvacrol 300 μmol/L, 24 h
Summary of the method: (§2)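 hTRPV3-transfected HEK293 or HaCaT cells were plated at 5 × 10^3 per well for 24 h, then exposed 24 h to TRPV3 activator and/or inhibitor in culture medium. MTT (5 mg/mL solution) was added for 4 h. Medium was removed, formazan dissolved in DMSO, and absorbance read at 490 nm.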

[7] = tested on: HaCaT cells; assay: cell proliferation MTT assay, HaCaT cells; format: cell-based, human; settings: carvacrol 300 μmol/L, 24 h
Summary of the method: as §2

[8] = molecular target: hTRPA1 (Homo sapiens, UniProt O75762); assay: whole-cell patch-clamp of TRPA1 currents in HEK293 cells; format: cell-based; settings: ruthenium red 20 μmol/L; current activated by AITC 300 μmol/L
Sequence of hTRPA1 (O75762 whole entry, the tested form may be a part): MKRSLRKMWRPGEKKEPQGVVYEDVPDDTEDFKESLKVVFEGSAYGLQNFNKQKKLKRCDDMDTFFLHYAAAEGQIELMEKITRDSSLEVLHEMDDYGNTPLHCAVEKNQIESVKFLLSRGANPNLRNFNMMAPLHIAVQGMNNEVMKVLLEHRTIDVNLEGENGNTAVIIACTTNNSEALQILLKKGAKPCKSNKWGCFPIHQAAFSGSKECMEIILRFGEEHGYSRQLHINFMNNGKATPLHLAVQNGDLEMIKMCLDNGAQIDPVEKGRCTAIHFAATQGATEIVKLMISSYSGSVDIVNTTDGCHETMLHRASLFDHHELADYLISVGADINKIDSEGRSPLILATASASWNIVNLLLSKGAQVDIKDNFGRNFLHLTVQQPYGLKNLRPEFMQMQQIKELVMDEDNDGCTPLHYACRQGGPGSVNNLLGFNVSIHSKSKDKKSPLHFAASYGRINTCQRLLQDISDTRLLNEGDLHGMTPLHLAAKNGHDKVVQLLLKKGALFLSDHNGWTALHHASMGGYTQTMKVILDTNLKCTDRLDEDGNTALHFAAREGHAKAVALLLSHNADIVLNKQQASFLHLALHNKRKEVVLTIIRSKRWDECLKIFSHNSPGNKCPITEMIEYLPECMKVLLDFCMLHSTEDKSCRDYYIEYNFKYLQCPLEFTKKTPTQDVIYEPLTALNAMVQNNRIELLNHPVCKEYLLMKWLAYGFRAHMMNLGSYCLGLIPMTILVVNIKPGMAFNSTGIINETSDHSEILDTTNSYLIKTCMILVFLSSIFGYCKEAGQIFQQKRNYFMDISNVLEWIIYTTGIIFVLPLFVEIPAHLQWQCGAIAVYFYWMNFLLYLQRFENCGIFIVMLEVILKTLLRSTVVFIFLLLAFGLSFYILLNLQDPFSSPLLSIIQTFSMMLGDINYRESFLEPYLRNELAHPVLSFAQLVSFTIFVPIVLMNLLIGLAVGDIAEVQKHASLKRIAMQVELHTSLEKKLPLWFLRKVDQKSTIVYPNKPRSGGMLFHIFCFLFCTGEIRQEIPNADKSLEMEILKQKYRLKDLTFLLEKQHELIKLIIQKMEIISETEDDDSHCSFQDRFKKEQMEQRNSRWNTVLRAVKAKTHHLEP
Summary of the method: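 Human channel cDNAs were transiently transfected into HEK293 cells with Lipofectamine 2000. EGFP-positive cells were recorded whole-cell 18 h later at 22–24 °C with ~4.0 MΩ fire-polished pipettes. Cells were held at 0 mV with 500-ms ramps from −100 to +100 mV every 2 s. Test compound in perfusion solution was co-applied with agonist, and average current inhibition was summarised; n = 4–6.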

In the case of NCCOB(c1ccccc1)c1ccccc1 [2-APB, 2-aminoethoxydiphenyl borate, reference compound], the “activation of H426A mutant channel” value ([1]; 2-APB 50 μmol/L) is reported as “not activated”.

For Cc1ccc(C(C)C)cc1O [carvacrol, reference compound], the “increase of channel open probability versus vehicle” value ([2]; carvacrol 300 μmol/L alone) was “about 90 fold”, the single channel conductance ([2]; carvacrol 300 μmol/L alone) was 168.4 ± 2.1 pS and the channel open probability ([2]; carvacrol 300 μmol/L alone, vehicle control 0.3 ± 0.2%) was 26.9 ± 5.5%. For the same compound, the “number of scratching bouts” value [3] was 113.0 ± 16.9, the cell death ratio ([4]; carvacrol 300 μmol/L alone, vehicle 5.3 ± 0.5%) was 21.1 ± 1.9% and the cell death ratio [5] was 13.0 ± 2.1%. For the same compound, the cell proliferation [6] was “suppressed the cell proliferation”, the cell proliferation [7] was “suppressed the cell proliferation” and the “activation of H426A mutant current” value ([1]; carvacrol 300 μmol/L) was “activated”.

For N.N.N.N.N.N.N.N.N.N.N.N.N.N.[Cl-].[Cl-].[Cl-].[Cl-].[Cl-].[Cl-].[O-2].[O-2].[Ru+3].[Ru+3].[Ru+4] [ruthenium red, reference compound], the “inhibition of TRPA1 current” value [8] was “inhibited”, the channel open probability ([2]; RR 20 μmol/L with carvacrol 300 μmol/L, from 26.9 ± 5.5%, n = 4) was 0.5 ± 0.4% and the single-channel conductance ([2]; RR 20 μmol/L with carvacrol 300 μmol/L, from 175.2 ± 0.9 pS, n = 4) was 122.8 ± 5.5 pS. For the same compound, the cell death ratio ([4]; ruthenium red positive control with carvacrol 300 μmol/L) was 14.3 ± 1.7%.
